# Activity calls are given as the source filed them. The calls are words filed in the database; no cut-off is given here.
# Tests used:
# PANC-1 [1] = assay: Induction of apoptosis in human PANC-1 cells assessed as early apoptotic cells at 8 uM incubated for 48 hrs by Annexin V-FITC/PI staining based flow cytometry (reference value: 1.88 %); assay type: functional
# BXPC-3 [2] = assay: Induction of apoptosis in human BXPC-3 cells assessed as late apoptotic cells at 10 uM incubated for 48 hrs by Annexin V-FITC/PI staining based flow cytometry (reference value: 6.72 %); assay type: functional
# BXPC-3 [3] = assay: Inhibition of cell migration in human BXPC-3 cells incubated for 48 hrs by crystal violet staining based transwell assay; assay type: functional; settings: dose 2.5-10 µM
# How it was run: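 Cells at 1.5×10^5 cells/mL in serum-free medium containing drug were added to the upper Transwell chamber (200 μL), with medium containing 10% FBS below. After 48 h, non-migrated cells were swabbed off. Inserts were fixed in 4% paraformaldehyde for 15-20 min and stained with 0.5% crystal violet. Cells were counted in four random fields at 100×; n = 3.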
# BxPC-3 [4] = assay: Antitumor activity aginst human BxPC-3 cells xenografted in BALB/c nude mouse assessed as decrease in tumor volume at 15 mg/kg, ip qd for 21 days relative to control; parameters: scale not given: the % may be the effect or the level left; settings: time 21 day
# Mus musculus = assay: In vivo inhibition of Gli1 in human BxPC-3 cells xenografted in BALB/c nude mouse at 5 to 15 mg/kg, ip qd for 21 days by IHC analysis; settings: dose 5-15 mg/kg, time 21.0 day
# BXPC-3 [5] = assay: Induction of cell cycle arrest in human BXPC-3 cells assessed as accumulation at S phase at 10 uM incubated for 48 hrs by PI/RNase staining based flow cytometry (reference value: 8.18 %); assay type: functional
# PANC-1 [6] = assay: Inhibition of Hh signaling pathway in human PANC-1 cells assessed as reduction in Gli1 mRNA level incubated for 48 hrs by qRT-PCR analysis; assay type: cell-based; settings: dose 2.5-10 µM
# How it was run: (§1)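 Total RNA was extracted by column kit after 48 h treatment and checked spectrophotometrically. Gli1 and Ptch1 transcripts were quantified by real-time RT-qPCR with GAPDH as internal control. Results are fold change relative to the untreated group; three separate experiments.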
# PANC-1 [7] = assay: Induction of apoptosis in human PANC-1 cells assessed as late apoptotic cells at 10 uM incubated for 48 hrs by Annexin V-FITC/PI staining based flow cytometry (reference value: 2.74 %); assay type: functional
# [8] = Toxicity in BALB/c nude mouse xenografted with human BxPC-3 cells assessed as necrosis in heart at 5 to 15 mg/kg, ip qd for 21 days by H and E staining based analysis; settings: in vivo, 504 h
# [9] = Toxicity in BALB/c nude mouse xenografted with human BxPC-3 cells assessed as cellular edema in heart at 5 to 15 mg/kg, ip qd for 21 days by H and E staining based analysis; settings: in vivo, 504 h
# PANC-1 [10] = assay: Induction of apoptosis in human PANC-1 cells assessed as viable cells at 8 uM incubated for 48 hrs by Annexin V-FITC/PI staining based flow cytometry (reference value: 93.2 %); assay type: functional; settings: read-out: Activity
# [11] = Toxicity in BALB/c nude mouse xenografted with human BxPC-3 cells assessed as cellular edema in kidneys at 5 to 15 mg/kg, ip qd for 21 days by H and E staining based analysis; settings: in vivo, 504 h
# BXPC-3 [12] = assay: Induction of cell cycle arrest in human BXPC-3 cells assessed as accumulation at G1 phase at 5 uM incubated for 48 hrs by PI/RNase staining based flow cytometry (reference value: 84.2 %); assay type: functional
# PANC-1 [13] = assay: Induction of cell cycle arrest in human PANC-1 cells assessed as accumulation at G2 phase at 10 uM incubated for 48 hrs by PI/RNase staining based flow cytometry (reference value: 5.83 %); assay type: functional
# [14] = Inhibition of Hh signaling pathway in mouse NIH3T3 cells incubated for 48 hrs by Gli luciferase reporter assay; assay type: cell-based; settings: NIH3T3, 48 h
# How it was run: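 Reporter cells were seeded in 96-well plates, incubated overnight, then treated for 48 h. Lysate luciferase activity was measured with a dual-luciferase system, and firefly signal was normalised to Renilla.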
# [15] = Toxicity in BALB/c nude mouse xenografted with human BxPC-3 cells assessed as necrosis in spleen at 5 to 15 mg/kg, ip qd for 21 days by H and E staining based analysis; settings: in vivo, 504 h
# [16] = Toxicity in BALB/c nude mouse xenografted with human BxPC-3 cells assessed as inflammatory infiltration in heart at 5 to 15 mg/kg, ip qd for 21 days by H and E staining based analysis; settings: in vivo, 504 h
# PANC-1 [17] = assay: Induction of cell cycle arrest in human PANC-1 cells assessed as accumulation at G1 phase at 2.5 uM incubated for 48 hrs by PI/RNase staining based flow cytometry (reference value: 82.0 %); assay type: functional
# BXPC-3 [18] = assay: Induction of apoptosis in human BXPC-3 cells assessed as necrotic cells at 5 uM incubated for 48 hrs by Annexin V-FITC/PI staining based flow cytometry (reference value: 0.71 %); assay type: functional
# BXPC-3 [19] = assay: Induction of apoptosis in human BXPC-3 cells assessed as late apoptotic cells at 5 uM incubated for 48 hrs by Annexin V-FITC/PI staining based flow cytometry (reference value: 6.72 %); assay type: functional
# PANC-1 [20] = assay: Inhibition of Hh signaling pathway in human PANC-1 cells assessed as reduction in Ptch1 mRNA level incubated for 48 hrs by qRT-PCR analysis; assay type: cell-based; how it was run: as §1
# BXPC-3 [21] = assay: Induction of apoptosis in human BXPC-3 cells assessed as necrotic cells at 8 uM incubated for 48 hrs by Annexin V-FITC/PI staining based flow cytometry (reference value: 0.71 %); assay type: functional
# BXPC-3 [22] = assay: Induction of apoptosis in human BXPC-3 cells assessed as early apoptotic cells at 10 uM incubated for 48 hrs by Annexin V-FITC/PI staining based flow cytometry (reference value: 1.11 %); assay type: functional
# PANC-1 [23] = assay: Induction of apoptosis in human PANC-1 cells assessed as late apoptotic cells at 2.5 uM incubated for 48 hrs by Annexin V-FITC/PI staining based flow cytometry (reference value: 2.74 %); assay type: functional
# BXPC-3 [24] = assay: Induction of apoptosis in human BXPC-3 cells assessed as viable cells at 8 uM incubated for 48 hrs by Annexin V-FITC/PI staining based flow cytometry (reference value: 91.5 %); assay type: functional; settings: read-out: Activity
# PANC-1 [25] = assay: Induction of apoptosis in human PANC-1 cells assessed as viable cells at 2.5 uM incubated for 48 hrs by Annexin V-FITC/PI staining based flow cytometry (reference value: 93.2 %); assay type: functional; settings: read-out: Activity
# [26] = Toxicity in BALB/c nude mouse xenografted with human BxPC-3 cells assessed as tissue fibrosis in heart at 5 to 15 mg/kg, ip qd for 21 days by H and E staining based analysis; settings: in vivo, 504 h
smiles,measurement,setting,value
CN(C)Cc1ccc(NC(=O)c2ccc(Nc3nccc(-c4cccnc4)n3)cc2)cc1,Activity,PANC-1 [1],2.97%
same,Activity,BXPC-3 [2],24%
same,inhibition,BXPC-3 [3],Dose-dependent-effect
same,Activity,BxPC-3 [4],82%
same,inhibition,Mus musculus,Active
same,Activity,BXPC-3 [5],3.11%
same,inhibition,PANC-1 [6],Dose-dependent-effect
same,Activity,PANC-1 [7],22.3%
same,Activity,[8],Non-toxic
same,Activity,[9],Non-toxic
same,viability at 8 µM,PANC-1 [10],85.9%
same,Activity,[11],Non-toxic
same,Activity,BXPC-3 [12],83.9%
same,Activity,PANC-1 [13],12.2%
same,IC50,[14],2.7 nM
same,Activity,[15],Non-toxic
same,Activity,[16],Non-toxic
same,Activity,PANC-1 [17],83.7%
same,Activity,BXPC-3 [18],1.02%
same,Activity,BXPC-3 [19],10.8%
same,inhibition,PANC-1 [20],Dose-dependent-effect
same,Activity,BXPC-3 [21],2.47%
same,Activity,BXPC-3 [22],1.86%
same,Activity,PANC-1 [23],5.12%
same,viability at 8 µM,BXPC-3 [24],82.5%
same,viability at 2.5 µM,PANC-1 [25],90.7%
same,Activity,[26],Non-toxic

# Reference: ChEMBL document CHEMBL6092204, “Synthesis of pyridyl pyrimidine hedgehog signaling pathway inhibitors and their antitumor activity in human pancreatic cancer” (Eur J Med Chem, 2024)
